Data from ChEMBL document CHEMBL4138315, “Synthesis and Evaluation of a Novel Bivalent Selective Antagonist for the Mu-Delta Opioid Receptor Heterodimer that Reduces Morphine Withdrawal in Mice” (J Med Chem, 2018).
Activity calls are given as the source filed them. The rule behind the calls is not given here. Where a SMILES comes first, the peptide text is derived from it. [ ]: non-standard residue; d: D form. ξ: configuration not given here. d2Nal = N[C@H](Cc1ccc2ccccc2c1)C(=O)O; ξTic = O=C(O)C1Cc2ccccc2CN1

Tests used:
[1] = biological target: T1, Opioid receptors; mu & delta (Homo sapiens, UniProt P41143+P35372); experiment: (§1) Antagonist activity at human mu-delta opioid receptor heterodimer expressed in CHO cell membranes assessed as inhibition of CYM51010-induced [35S]-GTPgammaS binding at high site fraction preincubated for 5 mins followed by CYM51010 and [35S]-GTPgammaS addition measured after 80 mins; type: functional
Outline: (§2)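 Membranes from CHO cells stably expressing human opioid receptor (N-terminal tagged) were preincubated 5 min with antagonist concentration curves, then given 1 µM CYM51010 and 0.1 nM 35S-GTPγS; 30°C, 80 min, GF/B filtration, scintillation counting. Normalized to CYM51010 alone (100%) and vehicle (0%). Fits: 1-site for MOR/DOR (IC50), 2-site for MDOR (IC50HIGH). N = 3-4, duplicate, mean ± SEM.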

[2] = biological target: T1, Opioid receptors; mu & delta; experiment: as §1, with “site fraction at 100 uM preincubated for” for “site fraction preincubated for”, “80 mins relative to control” for “80 mins”; type: functional
[3] = biological target: Kappa-type opioid receptor (Homo sapiens) (UniProt P41145); experiment: Antagonist activity at human KOR expressed in CHO cell membranes assessed as inhibition of U50488-induced [35S]-GTPgammaS binding preincubated for 5 mins followed by U50488 and [35S]-GTPgammaS addition measured after 80 mins; type: functional
Outline: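 KOR-CHO membranes (human receptor, N-terminal tag), antagonist concentration curve preincubated 5 min, then 1 µM U50,488 plus 0.1 nM 35S-GTPγS added. Incubated 30°C, 80 min; filtration and scintillation counting. Vehicle 0.1% DMSO in assay buffer with 0.1% BSA. Normalized to agonist alone (100%) and vehicle (0%). One-site curve fit; N = 3 independent experiments in duplicate.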

[4] = biological target: T2, Mu-type opioid receptor (Homo sapiens, UniProt P35372); experiment: Antagonist activity at human MOR expressed in CHO cell membranes assessed as inhibition of CYM51010-induced [35S]-GTPgammaS binding preincubated for 5 mins followed by CYM51010 and [35S]-GTPgammaS addition measured after 80 mins; type: functional; outline: as §2
[5] = biological target: T1, Opioid receptors; mu & delta; experiment: Antagonist activity at human mu-delta opioid receptor heterodimer expressed in CHO cell membranes assessed as inhibition of DAMGO-induced [35S]-GTPgammaS binding preincubated for 5 mins followed by DAMGO and [35S]-GTPgammaS addition measured after 80 mins; type: functional
Outline: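 MDOR-CHO membranes were preincubated 5 min with antagonist concentration curve, then 1 µM DAMGO and 0.1 nM 35S-GTPγS were added. Incubated 30°C, 80 min; filter harvest, scintillation counting. Normalized to agonist alone and vehicle. N = 3 independent experiments in duplicate.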

[6] = biological target: T2, Mu-type opioid receptor; experiment: Displacement of [3H]-diprenorphine from human MOR expressed in CHO cell membranes after 80 mins by scintillation counting analysis
Outline: (§3)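 Competition binding on MOR-, DOR- or MDOR-CHO membranes used a fixed 3H-diprenorphine level against competitor concentration curves; 30°C, 80 min, GF/B filtration, scintillation counting. Nonspecific binding defined with 500 nM each DMT-Tic-Ala-OH and CTAP. Ki was derived from IC50 and the 3H-diprenorphine KD in each line; MDOR data fitted with a 2-site model. N = 3-4, mean ± SEM.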

[7] = biological target: T1, Opioid receptors; mu & delta; experiment: as §1, with “80 mins relative to control” for “80 mins”; type: functional
Outline: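 35S-GTPγS coupling in MDOR-CHO membranes: 5 min antagonist pre-incubation, then 1 µM CYM51010 plus 0.1 nM 35S-GTPγS, 30°C for 80 min, filtration and scintillation read. A 3-variable 2-site antagonist fit gave FHIGH, the fraction of the high-potency site. N = 3-4 independent experiments.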

[8] = biological target: T1, Opioid receptors; mu & delta; experiment: Displacement of [3H]-diprenorphine from human mu-delta opioid receptor expressed in CHO cell membranes after 80 mins by scintillation counting analysis; outline: as §3
[9] = biological target: T1, Opioid receptors; mu & delta; experiment: Displacement of [3H]-diprenorphine from human mu-delta opioid receptor heterodimer expressed in CHO cell membranes at high site fraction after 80 mins by scintillation counting analysis relative to control
[10] = organism: Homo sapiens; experiment: Selectivity ratio of KiH for human mu-delta opioid receptor heterodimer expressed in CHO cell membranes to Ki for human DOR expressed in CHO cell membranes; type: cell-based
[11] = organism: Homo sapiens; experiment: Selectivity ratio of IC50H for human mu-delta opioid receptor heterodimer expressed in CHO cell membranes to IC50 for human DOR expressed in CHO cell membranes; type: cell-based
[12] = biological target: T3, Delta-type opioid receptor (Homo sapiens, UniProt P41143); experiment: Antagonist activity at human DOR expressed in CHO cell membranes assessed as inhibition of CYM51010-induced [35S]-GTPgammaS binding preincubated for 5 mins followed by CYM51010 and [35S]-GTPgammaS addition measured after 80 mins; type: functional; outline: as §2
[13] = biological target: T3, Delta-type opioid receptor; experiment: Displacement of [3H]-diprenorphine from human DOR expressed in CHO cell membranes after 80 mins by scintillation counting analysis; outline: as §3
[14] = organism: Mus musculus; experiment: Antinociceptive activity in CD1 mouse assessed as reduction in CYM51010-induced nociception at 10 nmol pretreated for 5 mins followed by CYM51010 injection measured up to 2 hrs by tail flick assay; type: functional, organism-based

T3 sequence (P41143 whole entry): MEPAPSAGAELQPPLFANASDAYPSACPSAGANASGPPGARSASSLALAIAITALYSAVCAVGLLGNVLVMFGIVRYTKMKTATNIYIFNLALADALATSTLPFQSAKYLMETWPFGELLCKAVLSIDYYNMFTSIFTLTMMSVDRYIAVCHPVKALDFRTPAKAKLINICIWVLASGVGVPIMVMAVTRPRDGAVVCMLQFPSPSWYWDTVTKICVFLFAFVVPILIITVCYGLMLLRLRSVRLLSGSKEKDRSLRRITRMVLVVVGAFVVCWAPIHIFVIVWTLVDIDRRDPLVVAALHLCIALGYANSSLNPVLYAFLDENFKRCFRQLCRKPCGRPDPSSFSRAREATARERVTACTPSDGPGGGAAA
T2 sequence (P35372 whole entry): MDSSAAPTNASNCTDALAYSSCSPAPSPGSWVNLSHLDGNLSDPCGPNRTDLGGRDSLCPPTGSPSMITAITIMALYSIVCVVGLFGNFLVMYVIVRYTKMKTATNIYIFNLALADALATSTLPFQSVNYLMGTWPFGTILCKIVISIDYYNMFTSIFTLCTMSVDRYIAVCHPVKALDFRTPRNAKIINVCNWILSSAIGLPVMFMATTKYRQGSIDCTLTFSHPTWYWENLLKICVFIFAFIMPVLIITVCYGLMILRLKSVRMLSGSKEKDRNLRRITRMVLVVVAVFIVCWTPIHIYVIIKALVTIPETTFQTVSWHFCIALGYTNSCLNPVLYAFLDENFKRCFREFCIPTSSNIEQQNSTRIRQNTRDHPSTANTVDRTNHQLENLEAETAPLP
T1 sequence (P35372 whole entry, looked up): as the sequence (P35372 whole entry) above
T1 sequence (P41143 whole entry, looked up): as the sequence (P41143 whole entry) above
Kappa-type opioid receptor (Homo sapiens), sequence (P41145 whole entry): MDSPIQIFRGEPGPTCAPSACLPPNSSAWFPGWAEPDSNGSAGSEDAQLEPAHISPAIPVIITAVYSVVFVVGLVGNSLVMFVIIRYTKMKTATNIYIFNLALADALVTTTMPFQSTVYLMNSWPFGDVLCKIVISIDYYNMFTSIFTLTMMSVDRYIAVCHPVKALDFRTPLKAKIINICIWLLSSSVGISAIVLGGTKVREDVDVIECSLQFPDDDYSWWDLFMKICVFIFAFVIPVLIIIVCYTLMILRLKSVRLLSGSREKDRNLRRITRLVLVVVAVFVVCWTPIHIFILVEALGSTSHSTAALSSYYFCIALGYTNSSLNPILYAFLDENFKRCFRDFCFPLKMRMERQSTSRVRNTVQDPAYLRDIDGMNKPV

SMILES	IC50H [1] [µM]	Imax [7] [%]	KiH [8] [nM]	Imax [9] [%]	Ratio Ki [10]	Ratio IC50 [11]	IC50 ([12]; cho) [µM]	Ki ([13]; cho) [µM]	IC50 ([4]; cho) [µM]	Ki ([6]; cho) [µM]	further results
NC(=O)[C@@H](Cc1ccc2ccccc2c1)NC(=O)[C@H](Cc1ccccc1)NC(=O)[C@@H]1CCCN1C(=O)[C@@H](N)Cc1ccc(O)cc1 (H-YPF[d2Nal]-NH2)	> 1	–	–	–	–	–	–	–	–	–	Imax [2]: 0.43%; inhibition [3]: inactive; IC50 [4]: > 1 µM; IC50 [5]: >= 3333 nM; Ki [6]: > 1 µM
N[C@@H](Cc1ccc(O)cc1)C(=O)N1Cc2ccccc2C[C@@H]1C(=O)NCC(=O)NCC(=O)N[C@H](CCCCNC(=O)CNC(=O)[C@@H](Cc1cccc2ccccc12)NC(=O)[C@H](Cc1ccccc1)NC(=O)[C@@H]1CCCN1C(=O)[C@@H](N)Cc1ccc(O)cc1)C(=O)O	0.0034	43	2.5	12	110	17	–	–	–	–	–
N[C@@H](Cc1ccc(O)cc1)C(=O)N1Cc2ccccc2C[C@@H]1C(=O)NCC(=O)NCCCCC(=O)N[C@H](CCCCNC(=O)CNC(=O)[C@@H](Cc1cccc2ccccc12)NC(=O)[C@H](Cc1ccccc1)NC(=O)[C@@H]1CCCN1C(=O)[C@@H](N)Cc1ccc(O)cc1)C(=O)O	0.0021	39	2	12	58	28	–	–	–	–	–
N[C@@H](Cc1ccc(O)cc1)C(=O)N1Cc2ccccc2C[C@H]1C(=O)NCC(=O)NCC(=O)NCCCCCC(=O)NCCC(=O)N[C@@H](CCCCNC(=O)CCNC(=O)CCCCCNC(=O)CCNC(=O)CNC(=O)[C@@H](Cc1cccc2ccccc12)NC(=O)[C@H](Cc1ccccc1)NC(=O)[C@@H]1CCCN1C(=O)[C@@H](N)Cc1ccc(O)cc1)C(=O)O	–	–	–	–	–	–	0.094	0.23	> 1	> 1	–
N[C@@H](Cc1ccc(O)cc1)C(=O)N1Cc2ccccc2C[C@@H]1C(=O)NCC(=O)NCCC(=O)NCCCCCC(=O)N[C@H](CCCCNC(=O)CCCCCNC(=O)CNC(=O)[C@@H](Cc1cccc2ccccc12)NC(=O)[C@H](Cc1ccccc1)NC(=O)[C@@H]1CCCN1C(=O)[C@@H](N)Cc1ccc(O)cc1)C(=O)O	0.02	41	8.1	15	35	5	–	–	–	–	–
N[C@@H](Cc1ccc(O)cc1)C(=O)N1Cc2ccccc2C[C@H]1C(=O)NCC(=O)NCCCCC(=O)N[C@@H](CCCCNC(=O)CNC(=O)[C@@H](Cc1cccc2ccccc12)NC(=O)[C@H](Cc1ccccc1)NC(=O)[C@@H]1CCCN1C(=O)[C@@H](N)Cc1ccc(O)cc1)C(=O)O	–	–	–	–	–	–	0.058	0.12	> 1	> 1	–
NCCCC[C@H](NC(=O)CCCNC(=O)CNC(=O)[C@@H]1Cc2ccccc2CN1C(=O)[C@@H](N)Cc1ccc(O)cc1)C(=O)O	–	–	–	–	–	–	–	0.25	–	–	–
N[C@@H](Cc1ccc(O)cc1)C(=O)N1Cc2ccccc2CC1C(=O)O (stereo partly specified) (H-Tyr-[ξTic]-OH)	0.25	44	–	–	–	–	–	–	–	–	IC50 [12]: 0.1 µM; Activity [14]: inactive; Ki [13]: 0.23 µM; inhibition [3]: inactive; IC50 [5]: 0.0369 µM
N[C@@H](Cc1ccc(O)cc1)C(=O)N1Cc2ccccc2C[C@H]1C(=O)NCC(=O)NCCC(=O)NCCCCCC(=O)N[C@@H](CCCCNC(=O)CCCCCNC(=O)CNC(=O)[C@@H](Cc1cccc2ccccc12)NC(=O)[C@H](Cc1ccccc1)NC(=O)[C@@H]1CCCN1C(=O)[C@@H](N)Cc1ccc(O)cc1)C(=O)O	–	–	–	–	–	–	0.1	0.29	> 1	> 1	–
N[C@@H](Cc1ccc(O)cc1)C(=O)N1Cc2ccccc2C[C@H]1C(=O)NCC(=O)NCC(=O)N[C@@H](CCCCNC(=O)CNC(=O)[C@@H](Cc1cccc2ccccc12)NC(=O)[C@H](Cc1ccccc1)NC(=O)[C@@H]1CCCN1C(=O)[C@@H](N)Cc1ccc(O)cc1)C(=O)O	–	–	–	–	–	–	0.058	0.27	> 1	> 1	–
N[C@@H](Cc1ccc(O)cc1)C(=O)N1Cc2ccccc2C[C@@H]1C(=O)NCC(=O)NCC(=O)NCCCCCC(=O)NCCC(=O)N[C@H](CCCCNC(=O)CCNC(=O)CCCCCNC(=O)CCNC(=O)CNC(=O)[C@@H](Cc1cccc2ccccc12)NC(=O)[C@H](Cc1ccccc1)NC(=O)[C@@H]1CCCN1C(=O)[C@@H](N)Cc1ccc(O)cc1)C(=O)O	0.048	37	16	12	15	2	–	–	–	–	–
N[C@@H](Cc1ccc(O)cc1)C(=O)N1Cc2ccccc2C[C@H]1C(=O)NCC(=O)NCCCC(=O)N[C@@H](CCCCNC(=O)CCNC(=O)CNC(=O)[C@@H](Cc1cccc2ccccc12)NC(=O)[C@H](Cc1ccccc1)NC(=O)[C@@H]1CCCN1C(=O)[C@@H](N)Cc1ccc(O)cc1)C(=O)O	–	–	–	–	–	–	0.068	0.098	> 1	> 1	–
N[C@@H](Cc1ccc(O)cc1)C(=O)N1Cc2ccccc2C[C@@H]1C(=O)NCC(=O)NCCCC(=O)N[C@H](CCCCNC(=O)CCNC(=O)CNC(=O)[C@@H](Cc1cccc2ccccc12)NC(=O)[C@H](Cc1ccccc1)NC(=O)[C@@H]1CCCN1C(=O)[C@@H](N)Cc1ccc(O)cc1)C(=O)O	0.0016	43	1.3	9	78	43	–	–	–	–	–
NCCCC[C@@H](NC(=O)CCCNC(=O)CNC(=O)[C@H]1Cc2ccccc2CN1C(=O)[C@@H](N)Cc1ccc(O)cc1)C(=O)O	0.17	28	–	–	–	–	–	–	–	–	–
